Data on 27 compounds can be found in ChEMBL document CHEMBL5230168, “Design, synthesis, and biological evaluation of new arjunolic acid derivatives as anticancer agents” (RSC Med Chem, 2023).

Series [1] has as its system PANC-1. Briefly: Cytotoxicity against human PANC-1 cells assessed as inhibition of cell growth incubated for 72 hrs by MTT assay. The format is functional, cell-based. The note with it: PANC-1, 72 h. An outline of the steps: (§1)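 Cells seeded per well (HT-29 4500, PANC-1 4000, SK-MEL-28 3200, A375 1200, A549 2500, H2170 and BJ 10 000) and left 24 h. They were then exposed to increasing concentrations for 72 h and incubated 1 h with MTT 0.5 mg mL−1. Formazan was dissolved in DMSO and absorbance read at 550 nm. IC50 from three independent experiments. Final DMSO ≤0.5%.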
(Tetrazolium assays rely on reduction of a dye to a coloured formazan, in cell work by metabolically active cells.)

Series [2] relates to HT-29. Briefly: Cytotoxicity against human HT-29 cells assessed as inhibition of cell growth incubated for 72 hrs by MTT assay. The format is functional, cell-based. The note with it: HT-29, 72 h. An outline of the steps: as §1
The subject of series [3] is PANC-1. Nature of the series: Potency index, ratio of Arjunolic acid IC50 to test compound IC50 for cytotoxicity against human PANC-1 cells assessed as inhibition of cell growth incubated for 72 hrs by MTT assay. It is filed as functional. An outline of the steps: (§2)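 Potency index: arjunolic acid IC50 divided by derivative IC50 from the 72 h MTT assay on HT-29 (4500 cells/well) or PANC-1 (4000 cells/well). IC50 from three independent experiments.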

Series [4] deals with HT-29. Nature of the series: Potency index, ratio of Arjunolic acid IC50 to test compound IC50 for cytotoxicity against human HT-29 cells assessed as inhibition of cell growth incubated for 72 hrs by MTT assay. It is filed as functional. An outline of the steps:
as §2

Another series has as its system SK-MEL-28. Briefly: Cytotoxicity against human SK-MEL-28 cells assessed as inhibition of cell growth incubated for 72 hrs by MTT assay. It is filed as functional, cell-based. The note with it: SK-MEL-28, 72 h. An outline of the steps: as §1
A further series concerns A549. Briefly: Cytotoxicity against human A549 cells assessed as inhibition of cell growth incubated for 72 hrs by MTT assay. It is filed as functional, cell-based. The note with it: A549, 72 h. An outline of the steps: as §1
The subject of a further series is NCI-H2170. Briefly: Cytotoxicity against human NCI-H2170 cells assessed as inhibition of cell growth incubated for 72 hrs by MTT assay. The conditions noted are these: NCI-H2170, 72 h. The format is functional, cell-based. An outline of the steps:
as §1

The subject of a further series is A-375. Nature of the series: Cytotoxicity against human A-375 cells assessed as inhibition of cell growth incubated for 72 hrs by MTT assay. The format is functional, cell-based. The note with it: A-375, 72 h. An outline of the steps:
as §1

Series [5] is described as follows: Selectivity index, ratio of IC50 for cytotoxicity against human BJ cells to IC50 for cytotoxicity against human PANC-1. The format is toxicity, cell-based. The note with it: BJ cells and PANC-1 cells, read-out: Ratio IC50. An outline of the steps: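 Selectivity index: BJ fibroblast IC50 over PANC-1 IC50, both from the 72 h MTT assay with 24 h pre-seeding (10 000 and 4000 cells/well). IC50 from three independent experiments.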

The nature of series [6]: Cytotoxicity against human BJ cells assessed as inhibition of cell growth incubated for 72 hrs by MTT assay. It is filed as toxicity, cell-based. An outline of the steps:
as §1

For orientation: IC50 means the concentration that gives 50% inhibition.

Molecules are shown by their SMILES.

On to `CNC(=O)[C@]12CCC(C)(C)C[C@H]1C1=CC[C@@H]3[C@@]4(C)C[C@@H](O)OC[C@](C)(C=O)[C@@H]4CC[C@@]3(C)[C@]1(C)CC2`, for which the IC50 with PANC-1 [1] was 16.6 µM; in the series with HT-29 [2], 25.9 µM.
Take `CCCCOC(=O)[C@]12CCC(C)(C)C[C@H]1C1=CC[C@@H]3[C@@]4(C)C[C@@H](O)[C@H](O)[C@@](C)(CO)[C@@H]4CC[C@@]3(C)[C@]1(C)CC2`: the IC50 with PANC-1 [1] came to 20.2 µM; in the series with HT-29 [2] it was 13.7 µM. Besides, the “Ratio IC50” value in the series with PANC-1 [3] and with HT-29 [4] was 2.7 throughout.
Regarding `C=CCOC(=O)[C@]12CCC(C)(C)C[C@H]1C1=CC[C@@H]3[C@@]4(C)C(C=O)=C[C@@](C)(CO)[C@@H]4CC[C@@]3(C)[C@]1(C)CC2`, the IC50 in the series on PANC-1 [1] worked out at 0.84 µM; in the series on SK-MEL-28, 0.53 µM; in the series on A549, 0.82 µM; in the series on NCI-H2170, 1.51 µM; with A-375, 0.59 µM; in the series on HT-29 [2] it was 0.55 µM.
Consider `CNC(=O)[C@]12CCC(C)(C)C[C@H]1C1=CC[C@@H]3[C@@]4(C)C[C@@H](OC(C)=O)[C@H](OC(C)=O)[C@@](C)(COC(C)=O)[C@@H]4CC[C@@]3(C)[C@]1(C)CC2`, for which the IC50 in the series on PANC-1 [1] was determined as 0.93 µM; in the series with HT-29 [2], 16.5 µM. For the same compound, the Ratio IC50 with PANC-1 [3] is 60.
For `CCNC(=O)[C@]12CCC(C)(C)C[C@H]1C1=CC[C@@H]3[C@@]4(C)C(C=O)=C[C@@](C)(CO)[C@@H]4CC[C@@]3(C)[C@]1(C)CC2`, the values for the IC50 in the series on PANC-1 [1] and in the series with HT-29 [2] were 4.15 µM and 3.43 µM, respectively.
Turning to `COC(=O)[C@]12CCC(C)(C)C[C@H]1C1=CC[C@@H]3[C@@]4(C)C[C@@H](O)OC[C@](C)(C=O)[C@@H]4CC[C@@]3(C)[C@]1(C)CC2`, the IC50 in the series on PANC-1 [1] was found to be 6.7 µM; in the series on HT-29 [2], 5.59 µM.
In the case of `C=CCOC(=O)[C@]12CCC(C)(C)C[C@H]1C1=CC[C@@H]3[C@@]4(C)C[C@@H](O)OC[C@](C)(C=O)[C@@H]4CC[C@@]3(C)[C@]1(C)CC2`, the IC50 came to 4.92 µM with PANC-1 [1] and 4.38 µM with HT-29 [2].
Consider `CCCCOC(=O)[C@]12CCC(C)(C)C[C@H]1C1=CC[C@@H]3[C@@]4(C)C(C=O)=C[C@@](C)(CO)[C@@H]4CC[C@@]3(C)[C@]1(C)CC2`, for which the IC50 was determined as 0.43 µM with PANC-1 [1]; 0.45 µM in the series on SK-MEL-28; 0.58 µM with A549; 1.3 µM with NCI-H2170; 0.55 µM in the series on A-375; 0.55 µM in the series with HT-29 [2]. In addition, the selectivity ratio in [5] came to 6.5. In addition, in series [6], the IC50 at 72 h was 2.79 µM.
In the case of `CC1(C)CC[C@]2(C(N)=O)CC[C@]3(C)C(=CC[C@@H]4[C@@]5(C)C(C=O)=C[C@@](C)(CO)[C@@H]5CC[C@]43C)[C@@H]2C1`, the IC50 is 3.74 µM in the series with PANC-1 [1] and 5.81 µM in the series on HT-29 [2].
For the compound `CC1(C)CC[C@]2(C(N)=O)CC[C@]3(C)C(=CC[C@@H]4[C@@]5(C)C[C@@H](O)[C@H](O)[C@@](C)(CO)[C@@H]5CC[C@]43C)[C@@H]2C1`, the IC50 in the series with PANC-1 [1] and in the series on HT-29 [2] was over 30 µM throughout.
Turning to `CCNC(=O)[C@]12CCC(C)(C)C[C@H]1C1=CC[C@@H]3[C@@]4(C)C[C@@H](OC(C)=O)[C@H](OC(C)=O)[C@@](C)(COC(C)=O)[C@@H]4CC[C@@]3(C)[C@]1(C)CC2`, the IC50 with PANC-1 [1] worked out at 0.63 µM; in the series with HT-29 [2] it was 1.17 µM. Besides, the Ratio IC50 with PANC-1 [3] was 89.
Consider `C=CCOC(=O)[C@]12CCC(C)(C)C[C@H]1C1=CC[C@@H]3[C@@]4(C)C[C@@H](O)[C@H](O)[C@@](C)(CO)[C@@H]4CC[C@@]3(C)[C@]1(C)CC2`, for which the IC50 was found to be 18.9 µM in the series on PANC-1 [1] and 12.8 µM with HT-29 [2]. Moreover, the Ratio IC50 turned out to be 3 in the series with PANC-1 [3] and 2.8 in the series on HT-29 [4].
Take `CC1(C)CC[C@]2(C(=O)O)CC[C@]3(C)C(=CC[C@@H]4[C@@]5(C)C[C@@H](O)OC[C@](C)(C=O)[C@@H]5CC[C@]43C)[C@@H]2C1`: the IC50 in the series on PANC-1 [1] and in the series with HT-29 [2] was over 30 µM in each case.
On to `CC(=O)OC[C@@]1(C)[C@@H]2CC[C@]3(C)[C@H](CC=C4[C@@H]5CC(C)(C)CC[C@]5(C(=O)O)CC[C@]43C)[C@@]2(C)C[C@@H](OC(C)=O)[C@@H]1OC(C)=O`, for which the IC50 in the series on PANC-1 [1] came to 14.9 µM; with HT-29 [2], 12.4 µM.
With `CC1(C)CC[C@]2(C(=O)O)CC[C@]3(C)C(=CC[C@@H]4[C@@]5(C)C[C@@H](O)[C@H](O)[C@@](C)(CO)[C@@H]5CC[C@]43C)[C@@H]2C1` [ARJUNOLIC ACID], the IC50 with PANC-1 [1] is 56.3 µM; in the series with HT-29 [2], 36.4 µM.
For `COC(=O)[C@]12CCC(C)(C)C[C@H]1C1=CC[C@@H]3[C@@]4(C)C[C@@H](O)[C@H](O)[C@@](C)(CO)[C@@H]4CC[C@@]3(C)[C@]1(C)CC2`, the IC50 worked out at 19.7 µM with PANC-1 [1] and 16.7 µM in the series on HT-29 [2]. In addition, the “Ratio IC50” value came to 2.7 with PANC-1 [3] and 2.2 with HT-29 [4].
Turning to `CC1(C)CC[C@]2(C(=O)O)CC[C@]3(C)C(=CC[C@@H]4[C@@]5(C)C(C=O)=C[C@@](C)(CO)[C@@H]5CC[C@]43C)[C@@H]2C1`, the IC50 with PANC-1 [1] was 5.27 µM; in the series on HT-29 [2], 5.73 µM.
As to `CNC(=O)[C@]12CCC(C)(C)C[C@H]1C1=CC[C@@H]3[C@@]4(C)C[C@@H](O)[C@H](O)[C@@](C)(CO)[C@@H]4CC[C@@]3(C)[C@]1(C)CC2`, the IC50 in the series with PANC-1 [1] and in the series with HT-29 [2] was over 30 µM throughout.
As to `CC(=O)OC[C@@]1(C)[C@@H]2CC[C@]3(C)[C@H](CC=C4[C@@H]5CC(C)(C)CC[C@]5(C(N)=O)CC[C@]43C)[C@@]2(C)C[C@@H](OC(C)=O)[C@@H]1OC(C)=O`, the IC50 in the series with PANC-1 [1] is 3.63 µM; with HT-29 [2], 19.3 µM. The “Ratio IC50” value in the series on PANC-1 [3] was found to be 15.
As to `CCOC(=O)[C@]12CCC(C)(C)C[C@H]1C1=CC[C@@H]3[C@@]4(C)C[C@@H](O)[C@H](O)[C@@](C)(CO)[C@@H]4CC[C@@]3(C)[C@]1(C)CC2`, the IC50 in the series on PANC-1 [1] worked out at 20.2 µM; in the series with HT-29 [2], 11.6 µM. In addition, the figures for the “Ratio IC50” value in the series with PANC-1 [3] and with HT-29 [4] were 2.7 and 3.1, respectively.
Turning to `CCOC(=O)[C@]12CCC(C)(C)C[C@H]1C1=CC[C@@H]3[C@@]4(C)C[C@@H](O)OC[C@](C)(C=O)[C@@H]4CC[C@@]3(C)[C@]1(C)CC2`, the IC50 in the series on PANC-1 [1] turned out to be 7.14 µM; in the series on HT-29 [2], 6.7 µM.
For `CNC(=O)[C@]12CCC(C)(C)C[C@H]1C1=CC[C@@H]3[C@@]4(C)C(C=O)=C[C@@](C)(CO)[C@@H]4CC[C@@]3(C)[C@]1(C)CC2`, the results for the IC50 in the series with PANC-1 [1] and in the series with HT-29 [2] were 2.38 µM and 7.41 µM, respectively.
Turning to `CCNC(=O)[C@]12CCC(C)(C)C[C@H]1C1=CC[C@@H]3[C@@]4(C)C[C@@H](O)[C@H](O)[C@@](C)(CO)[C@@H]4CC[C@@]3(C)[C@]1(C)CC2`, the IC50 came to 27.6 µM in the series on PANC-1 [1] and 25.5 µM in the series on HT-29 [2].
Consider `COC(=O)[C@]12CCC(C)(C)C[C@H]1C1=CC[C@@H]3[C@@]4(C)C(C=O)=C[C@@](C)(CO)[C@@H]4CC[C@@]3(C)[C@]1(C)CC2`, for which the IC50 was found to be 0.82 µM in the series with PANC-1 [1]; 0.85 µM in the series with SK-MEL-28; 1.22 µM with A549; 2.11 µM with NCI-H2170; 0.85 µM in the series on A-375; 0.87 µM in the series on HT-29 [2].
For `CC1(C)CC[C@]2(C(N)=O)CC[C@]3(C)C(=CC[C@@H]4[C@@]5(C)C[C@@H](O)OC[C@](C)(C=O)[C@@H]5CC[C@]43C)[C@@H]2C1`, in the series with PANC-1 [1], the IC50 was determined as 29.3 µM.
Regarding `CCCCOC(=O)[C@]12CCC(C)(C)C[C@H]1C1=CC[C@@H]3[C@@]4(C)C[C@@H](O)OC[C@](C)(C=O)[C@@H]4CC[C@@]3(C)[C@]1(C)CC2`, the IC50 came to 4.58 µM with PANC-1 [1] and 4.46 µM in the series on HT-29 [2].
For the compound `CCNC(=O)[C@]12CCC(C)(C)C[C@H]1C1=CC[C@@H]3[C@@]4(C)C[C@@H](O)OC[C@](C)(C=O)[C@@H]4CC[C@@]3(C)[C@]1(C)CC2`, the IC50 in the series on PANC-1 [1] came to 22 µM.
